Experimental data as given in ChEMBL document CHEMBL2057188, “Hybridizing ability and nuclease resistance profile of backbone modified cationic phosphorothioate oligonucleotides” (Bioorg Med Chem, 2012).

Experiments:
[1] = Stability in presence of Crotalus admanteus venom phosphodiesterase assessed as intact compound level at 5.5 uM in 50 mM Tris-Hcl buffer (pH 7.5) containing 10 mM MgCl2 incubated for 15 mins at 37 degC by HPLC; type: ADME; settings: pH 7.5, 0.25 h
Procedure, shortened: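 12-mers are first trimmed from the 3′ end with the venom 3′-exonuclease to give 7-mer substrates, which are purified by RP-HPLC. These are then re-incubated with enzyme in 50 mM Tris-HCl pH 7.5 with 10 mM MgCl2 at 37 °C for 15 min. The enzyme is heat-inactivated at 90 °C for 5 min, and the fraction of intact ODN remaining is quantified by HPLC.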

Nucleic Acid [2] = assay: (§1) DNA hybridizing activity at 22 bp double stranded DNA assessed as thermal stability of duplexes formed between compound and complimentary dsDNA by measuring melting temperature at 1.5 uM in presence of 7 mM pH 5.5 sodium phosphate buffer containing 140 mM K, 10 mM MgCl2 by UV based melting experiment; type: nucleic-acid assay
Nucleic Acid [3] = assay: (§2) DNA hybridizing activity at single stranded RNA assessed as thermal stability of duplexes formed between compound and complimentary ssRNA by measuring melting temperature at 4 uM in presence of 10 mM pH 7.2 sodium phosphate buffer containing 100 mM NaCl by UV based melting experiment; type: nucleic-acid assay
Nucleic Acid [4] = assay: as §2, with “measuring change in” for “measuring”, “experiment relative to untreated control” for “experiment”; type: nucleic-acid assay
Nucleic Acid [5] = assay: as §1, with “measuring change in” for “measuring”; type: nucleic-acid assay
Nucleic Acid [6] = assay: as §2, with “DNA” for “RNA”, “ssDNA” for “ssRNA”, “measuring change in” for “measuring”, “experiment relative to untreated control” for “experiment”; type: nucleic-acid assay
Nucleic Acid [7] = assay: DNA hybridizing activity at single stranded DNA assessed as thermal stability of duplexes formed between compound and complimentary ssDNA by measuring melting temperature at 4 uM in presence of 10 mM pH 7.2 sodium phosphate buffer containing 100 mM NaCl by UV based melting experiment; type: nucleic-acid assay

SMILES | Stability [1] | Tm (Nucleic Acid [2]) [°C] | Tm (Nucleic Acid [3]) [°C] | ΔTm (Nucleic Acid [4]) [°C] | ΔTm (Nucleic Acid [5]) [°C] | ΔTm (Nucleic Acid [6]) [°C] | Tm (Nucleic Acid [7]) [°C]
Cc1cn([C@H]2C[C@H](OP(=O)(O)O)[C@@H](CO[P@@](=O)(S)O[C@H]3C[C@H](n4cc(C)c(=O)[nH]c4=O)O[C@@H]3COP(=O)(O)O[C@H]3C[C@H](n4cc(C)c(=O)[nH]c4=O)O[C@@H]3COP(=O)(O)O[C@H]3C[C@H](n4cc(C)c(=O)[nH]c4=O)O[C@@H]3COP(=O)(O)O[C@H]3C[C@H](n4ccc(N)nc4=O)O[C@@H]3COP(=O)(O)O[C@H]3C[C@H](n4ccc(N)nc4=O)O[C@@H]3COP(=O)(O)O[C@H]3C[C@H](n4ccc(N)nc4=O)O[C@@H]3CO)O2)c(=O)[nH]c1=O | Stable |  |  |  |  |  | 
Cc1cn([C@H]2C[C@H](OP(=O)(O)OC[C@H]3O[C@@H](n4cc(C)c(=O)[nH]c4=O)C[C@@H]3OP(=O)(O)OC[C@H]3O[C@@H](n4cc(C)c(=O)[nH]c4=O)C[C@@H]3O[P@](=O)(OC[C@H]3O[C@@H](n4cc(C)c(=O)[nH]c4=O)C[C@@H]3OP(=O)(O)OC[C@H]3O[C@@H](n4cc(C)c(=O)[nH]c4=O)C[C@@H]3OP(=O)(O)OC[C@H]3O[C@@H](n4cc(C)c(=O)[nH]c4=O)C[C@@H]3OP(=O)(O)OC[C@H]3O[C@@H](n4ccc(N)nc4=O)C[C@@H]3OP(=O)(O)OC[C@H]3O[C@@H](n4ccc(N)nc4=O)C[C@@H]3OP(=O)(O)OC[C@H]3O[C@@H](n4ccc(N)nc4=O)C[C@@H]3OP(=O)(O)O)SCCCN)[C@@H](COP(=O)(O)O[C@H]3C[C@H](n4ccc(N)nc4=O)O[C@@H]3COP(=O)(O)O[C@H]3C[C@H](n4ccc(N)nc4=O)O[C@@H]3COP(=O)(O)O[C@H]3C[C@H](n4ccc(N)nc4=O)O[C@@H]3CO)O2)c(=O)[nH]c1=O |  | 24 | 43 | -3 | -2 | -2 | 40
Cc1cn([C@H]2C[C@H](OP(=O)(O)OC[C@H]3O[C@@H](n4cc(C)c(=O)[nH]c4=O)C[C@@H]3OP(=O)(O)OC[C@H]3O[C@@H](n4cc(C)c(=O)[nH]c4=O)C[C@@H]3O[P@](=O)(OC[C@H]3O[C@@H](n4cc(C)c(=O)[nH]c4=O)C[C@@H]3OP(=O)(O)OC[C@H]3O[C@@H](n4cc(C)c(=O)[nH]c4=O)C[C@@H]3OP(=O)(O)OC[C@H]3O[C@@H](n4cc(C)c(=O)[nH]c4=O)C[C@@H]3OP(=O)(O)OC[C@H]3O[C@@H](n4ccc(N)nc4=O)C[C@@H]3OP(=O)(O)OC[C@H]3O[C@@H](n4ccc(N)nc4=O)C[C@@H]3OP(=O)(O)OC[C@H]3O[C@@H](n4ccc(N)nc4=O)C[C@@H]3OP(=O)(O)O)SCCN3CCNCC3)[C@@H](COP(=O)(O)O[C@H]3C[C@H](n4ccc(N)nc4=O)O[C@@H]3COP(=O)(O)O[C@H]3C[C@H](n4ccc(N)nc4=O)O[C@@H]3COP(=O)(O)O[C@H]3C[C@H](n4ccc(N)nc4=O)O[C@@H]3CO)O2)c(=O)[nH]c1=O |  | 24 | 44 | -2 | -2 | -2 | 40
Cc1cn([C@H]2C[C@H](OP(=O)(O)OC[C@H]3O[C@@H](n4cc(C)c(=O)[nH]c4=O)C[C@@H]3OP(=O)(O)OC[C@H]3O[C@@H](n4cc(C)c(=O)[nH]c4=O)C[C@@H]3O[P@@](=O)(OC[C@H]3O[C@@H](n4cc(C)c(=O)[nH]c4=O)C[C@@H]3OP(=O)(O)OC[C@H]3O[C@@H](n4cc(C)c(=O)[nH]c4=O)C[C@@H]3OP(=O)(O)OC[C@H]3O[C@@H](n4cc(C)c(=O)[nH]c4=O)C[C@@H]3OP(=O)(O)OC[C@H]3O[C@@H](n4ccc(N)nc4=O)C[C@@H]3OP(=O)(O)OC[C@H]3O[C@@H](n4ccc(N)nc4=O)C[C@@H]3OP(=O)(O)OC[C@H]3O[C@@H](n4ccc(N)nc4=O)C[C@@H]3OP(=O)(O)O)SCCN3CCNCC3)[C@@H](COP(=O)(O)O[C@H]3C[C@H](n4ccc(N)nc4=O)O[C@@H]3COP(=O)(O)O[C@H]3C[C@H](n4ccc(N)nc4=O)O[C@@H]3COP(=O)(O)O[C@H]3C[C@H](n4ccc(N)nc4=O)O[C@@H]3CO)O2)c(=O)[nH]c1=O |  | 28 | 46 | 0 | 3 | 3 | 45
Cc1cn([C@H]2C[C@H](OP(=O)(O)OC[C@H]3O[C@@H](n4cc(C)c(=O)[nH]c4=O)C[C@@H]3OP(=O)(O)OC[C@H]3O[C@@H](n4cc(C)c(=O)[nH]c4=O)C[C@@H]3O[P@@](=O)(OC[C@H]3O[C@@H](n4cc(C)c(=O)[nH]c4=O)C[C@@H]3OP(=O)(O)OC[C@H]3O[C@@H](n4cc(C)c(=O)[nH]c4=O)C[C@@H]3OP(=O)(O)OC[C@H]3O[C@@H](n4cc(C)c(=O)[nH]c4=O)C[C@@H]3OP(=O)(O)OC[C@H]3O[C@@H](n4ccc(N)nc4=O)C[C@@H]3OP(=O)(O)OC[C@H]3O[C@@H](n4ccc(N)nc4=O)C[C@@H]3OP(=O)(O)OC[C@H]3O[C@@H](n4ccc(N)nc4=O)C[C@@H]3OP(=O)(O)O)SCCNCCN)[C@@H](COP(=O)(O)O[C@H]3C[C@H](n4ccc(N)nc4=O)O[C@@H]3COP(=O)(O)O[C@H]3C[C@H](n4ccc(N)nc4=O)O[C@@H]3COP(=O)(O)O[C@H]3C[C@H](n4ccc(N)nc4=O)O[C@@H]3CO)O2)c(=O)[nH]c1=O |  | 30 | 45 | -1 | 5 | 3 | 45
Cc1cn([C@H]2C[C@H](OP(=O)(O)OC[C@H]3O[C@@H](n4cc(C)c(=O)[nH]c4=O)C[C@@H]3OP(=O)(O)OC[C@H]3O[C@@H](n4cc(C)c(=O)[nH]c4=O)C[C@@H]3O[P@](=O)(OC[C@H]3O[C@@H](n4cc(C)c(=O)[nH]c4=O)C[C@@H]3OP(=O)(O)OC[C@H]3O[C@@H](n4cc(C)c(=O)[nH]c4=O)C[C@@H]3OP(=O)(O)OC[C@H]3O[C@@H](n4cc(C)c(=O)[nH]c4=O)C[C@@H]3OP(=O)(O)OC[C@H]3O[C@@H](n4ccc(N)nc4=O)C[C@@H]3OP(=O)(O)OC[C@H]3O[C@@H](n4ccc(N)nc4=O)C[C@@H]3OP(=O)(O)OC[C@H]3O[C@@H](n4ccc(N)nc4=O)C[C@@H]3OP(=O)(O)O)SCCCCCN)[C@@H](COP(=O)(O)O[C@H]3C[C@H](n4ccc(N)nc4=O)O[C@@H]3COP(=O)(O)O[C@H]3C[C@H](n4ccc(N)nc4=O)O[C@@H]3COP(=O)(O)O[C@H]3C[C@H](n4ccc(N)nc4=O)O[C@@H]3CO)O2)c(=O)[nH]c1=O |  | 24 | 42 | -4 | -2 | -3 | 39
Cc1cn([C@H]2C[C@H](OP(=O)(O)OC[C@H]3O[C@@H](n4cc(C)c(=O)[nH]c4=O)C[C@@H]3OP(=O)(O)OC[C@H]3O[C@@H](n4cc(C)c(=O)[nH]c4=O)C[C@@H]3O[P@@](=O)(OC[C@H]3O[C@@H](n4cc(C)c(=O)[nH]c4=O)C[C@@H]3OP(=O)(O)OC[C@H]3O[C@@H](n4cc(C)c(=O)[nH]c4=O)C[C@@H]3OP(=O)(O)OC[C@H]3O[C@@H](n4cc(C)c(=O)[nH]c4=O)C[C@@H]3OP(=O)(O)OC[C@H]3O[C@@H](n4ccc(N)nc4=O)C[C@@H]3OP(=O)(O)OC[C@H]3O[C@@H](n4ccc(N)nc4=O)C[C@@H]3OP(=O)(O)OC[C@H]3O[C@@H](n4ccc(N)nc4=O)C[C@@H]3OP(=O)(O)O)SCCCN3CCNCC3)[C@@H](COP(=O)(O)O[C@H]3C[C@H](n4ccc(N)nc4=O)O[C@@H]3COP(=O)(O)O[C@H]3C[C@H](n4ccc(N)nc4=O)O[C@@H]3COP(=O)(O)O[C@H]3C[C@H](n4ccc(N)nc4=O)O[C@@H]3CO)O2)c(=O)[nH]c1=O |  | 27 | 45 | -1 | 2 | 3 | 45
